Experimental data from different studies.
Compare with care: the assays were run in different laboratories.
Target: Insulin receptor (INSR, Homo sapiens, UniProt P06213)

With `CN(C)c1ncc(F)c(-c2cnn3ncccc23)n1` the remaining binding was 81% (binding; 1 µM).
For `CCS(=O)(=O)c1cc2cc(C[C@](O)(CC(C)(C)c3ccc(F)cc3C(N)=O)C(F)(F)F)[nH]c2cn1`, the remaining binding was 94% (cell-free assay, competition with immobilised ligand; 1 µM).
The remaining binding of `COc1ccnn2ncc(-c3ccnc(N(C)C)n3)c12` is reported as 96% (binding; 1 µM).
The remaining binding of `CNC(=O)[C@@H]1CC[C@@H](n2c(-c3ccc4cnccc4c3)nc3ccc(C(=O)NCc4cccc(C(N)=O)c4)cc32)C1` is reported as 92% (binding, competition with immobilised ligand; 1 µM).
The remaining binding of `Nc1ncc2c(n1)-c1c([nH]c3ccc(C#CC4CC4)cc13)CCCC2` is reported as 80% (binding, competition with immobilised ligand; 1 µM).
`CN(C)c1ncnc(-c2ccc3nc(Nc4cc(CN5CCN(C(=O)CC(F)(F)F)CC5)ccn4)[nH]c3c2)c1Cl` gave a remaining binding of 100% (cell-free assay, competition with immobilised ligand; 1 µM).
With `C[C@@H]1CCN(c2nccc(-c3cnn4ncccc34)n2)C1` the remaining binding was 72% (binding; 1 µM).
The remaining binding of `Cc1cc(-n2nc(Cc3cc(F)cc(C(F)(F)F)c3)nc2C)ccc1C(N)=O` is reported as 99% (cell-free assay, competition with immobilised ligand; 1 µM).
With `C[C@@H]1CN(c2ccc3ncc(-c4ccc5[nH]nc(C6CC6)c5c4)n3n2)C[C@H](C)O1` the remaining binding was 81% (binding, competition with immobilised ligand; 0.5 µM).
`CN(C)c1nccc(-c2cnn3ncccc23)n1` has a remaining binding of 79% (binding; 1 µM).
The remaining binding of `COc1ccc2c(c1)O[C@@H](c1ccc(OC)c(OC)c1)C[C@H]2NC(=O)C1(c2ccc3c(c2)OC(F)(F)O3)CC1` is reported as 79% (cell-free assay, competition with immobilised ligand; 1 µM).
For `CN(CCCC(F)(F)F)c1nccc(-c2cnn3ncccc23)n1`, the remaining binding was 78% (binding; 1 µM).
For `COc1cnc(Nc2cccc(S(N)(=O)=O)c2)nc1N1CCN(c2ccccc2)C(=O)C1`, the remaining binding was 96% (binding, competition with immobilised ligand; 1 µM).
`Cc1cc(NC(=O)c2cccc(S(F)(F)(F)(F)F)c2)cc(-n2ccn3nc(-c4cccnc4)cc23)c1` gave a remaining binding of 100% (cell-free assay, competition with immobilised ligand; 1 µM).
The remaining binding of `CC(C)(C)c1ccc(-c2nc(CBr)nn2-c2cccc(O)c2)cc1` is reported as 93% (cell-free assay, competition with immobilised ligand; 10 µM).
For `O=C(c1ccc(Nc2nccc(-c3cc4ccccc4s3)n2)cc1)N1CCC(N2CCCC2)CC1`, the remaining binding was 66% (binding, competition with immobilised ligand; 1 µM).
The remaining binding of `COc1ncc2cc3ccccc3nc2c1C#N` is reported as 100% (cell-free assay, competition with immobilised ligand; 5 µM).
`CC(=O)C1=C(C)N(c2cccc(C(F)(F)F)c2)C(=O)N[C@@H]1c1ccc(C#N)nc1` gave a remaining binding of 89.3% (cell-free assay, competition with immobilised ligand; 1 µM).
For `C=CC(=O)N1CCC(C(=O)NCC(=O)N2CCN(c3nc(-c4cnc(N)nc4C(F)F)nc(N4CCOCC4)n3)CC2)CC1`, the remaining binding was 99% (binding, competition with immobilised ligand; 1 µM).
`N[C@@H]1CCN(c2nccc(-c3cnn4ncccc34)n2)C1` gave a remaining binding of 100% (binding; 1 µM).
`O=C(c1ccc(Nc2ncc(Cl)c(-c3ccc(Cl)s3)n2)cc1)N1CCC(N2CCCC2)CC1` has a remaining binding of 2.3% (binding, competition with immobilised ligand; 1 µM).
The remaining binding of `C[C@@H](c1ccc(-n2cnc3c(N)ncnc32)cc1)N1CCc2nn(C)c(Cc3ccccc3)c2C1=O` is reported as 100% (binding, competition with immobilised ligand; 0.1 µM).
For `Cc1cnc(Nc2ccc(C(=O)N3CCC(N4CCCC4)CC3)cc2)nc1-c1cc2ccccc2s1`, the remaining binding was 7.8% (binding, competition with immobilised ligand; 1 µM).
The remaining binding of `O=C(Nc1c[nH]nc1C(=O)NC1CCNCC1)c1cc(F)cc(F)c1` is reported as 100% (binding, competition with immobilised ligand; 1 µM).
`CN(C)C(=O)Cn1cc(-c2nc(C3(c4ccc(-c5cnc(N)nc5)cc4)CC3)no2)cn1` has a remaining binding of 90% (cell-free assay, competition with immobilised ligand; 1 µM).
